Activity calls are given as the source filed them. The rule behind the calls is not given here.
Assays:
[1] = test system: Trypanosoma cruzi; assay: Antitrypanosomal activity against Trypanosoma cruzi; assay type: functional, organism-based
[2] = molecular target: Cruzipain (Trypanosoma cruzi) (UniProt P25779); assay: Inhibition of Trypanosoma cruzi recombinant cruzain using Z-FR-AMC as substrate at 100 uM preincubated for 10 mins before substrate addition
Procedure, shortened: (§1)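 Recombinant cruzain preincubated 10 min at room temperature with compound (DMSO) in phosphate buffer containing EDTA, 100 mM NaCl and DTT. Z-FR-AMC then added; final 0.5 nM enzyme and 2 μM substrate. Fluorescence read at 1, 5 and 10 min; % inhibition versus no-inhibitor control. Single-point values are triplicate means; IC50 by nonlinear regression from multiple concentrations. Some runs used 0.01% Triton X-100.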

[3] = Cytotoxicity against BALB/c mouse splenocytes assessed as highest nontoxic concentration by measuring [3H]-thymidine incorporation after 24 hrs by beta-radiation counting; assay type: cell-based, Splenocyte; settings: for MNTC at 24 h: mouse, splenocytes, read-out: Activity; for highest nontoxic concentration: Mus musculus, Splenocyte, read-out: IC50
Procedure, shortened: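 BALB/c splenocytes, 5 × 10⁶ cells/well in RPMI-1640 with 10% FBS. Compound in DMSO at 1.0, 10 and 100 μg/mL or more, triplicate; untreated and saponin controls. 24 h at 37 °C, 5% CO₂. 1.0 μCi ³H-thymidine added, incorporation read by β-counting as % of untreated. Highest nontoxic concentration estimated.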

[4] = test system: Trypanosoma cruzi; assay: Antitrypanosomal activity against trypomastigotes of Trypanosoma cruzi Y infected in LLC-MK2 cells assessed as parasite motility after 24 hrs; assay type: functional, organism-based; settings: LLC-MK2, 24 h
Procedure, shortened: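 Y strain bloodstream trypomastigotes taken from LLC-MK2 culture supernatant, 4 × 10⁵ cells/well. Five compound concentrations (DMSO), triplicate, 24 h at 37 °C, 5% CO₂. Viable parasites judged by motility in a Neubauer chamber. Inhibition calculated relative to untreated culture; IC50 by nonlinear regression.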

[5] = test system: Trypanosoma cruzi; assay: Antitrypanosomal activity against epimastigotes of Trypanosoma cruzi Y in axenic culture assessed as parasite motility after 11 days; settings: 264 h
[6] = molecular target: Cruzipain (Trypanosoma cruzi) (UniProt P25779); assay: (§2) Inhibition of Trypanosoma cruzi recombinant cruzain using Z-FR-AMC as substrate at 20 uM preincubated for 10 mins before substrate addition
[7] = molecular target: T1, Cruzipain (Trypanosoma cruzi, UniProt P25779); assay: as §2
T1 sequence (P25779 whole entry): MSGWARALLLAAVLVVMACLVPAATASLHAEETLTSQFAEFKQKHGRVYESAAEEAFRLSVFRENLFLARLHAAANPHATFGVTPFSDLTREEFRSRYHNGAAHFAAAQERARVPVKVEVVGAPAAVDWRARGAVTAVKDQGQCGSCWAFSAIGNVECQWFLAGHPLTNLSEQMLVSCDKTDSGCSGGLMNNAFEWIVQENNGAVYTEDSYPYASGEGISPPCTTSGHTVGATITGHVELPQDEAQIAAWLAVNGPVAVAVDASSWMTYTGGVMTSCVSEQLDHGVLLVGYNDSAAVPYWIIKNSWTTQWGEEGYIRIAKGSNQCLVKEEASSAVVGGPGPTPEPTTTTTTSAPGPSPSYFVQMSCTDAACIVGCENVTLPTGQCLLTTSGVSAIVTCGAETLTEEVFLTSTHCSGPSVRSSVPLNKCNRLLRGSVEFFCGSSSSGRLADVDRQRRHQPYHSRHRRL

[8] = test system: Trypanosoma cruzi; assay: Inhibition of trypomastigotes of Trypanosoma cruzi Y invasion to mouse peritoneal macrophages at 50 uM […]; assay type: functional, organism-based
[9] = test system: Trypanosoma cruzi; assay: Antitrypanosomal activity against trypomastigotes of Trypanosoma cruzi Y infected in mouse peritoneal macrophages assessed as reduction of intracellular parasite level at 10 uM after 4 days; assay type: functional, organism-based
Procedure, shortened: (§3)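 Peritoneal exudate macrophages, 2 × 10⁵/well on coverslips, infected with Y strain trypomastigotes at 10 parasites per macrophage for 2 h, then washed. Compound in DMSO added for 6 h, medium replaced, culture continued 4 days. After methanol fixation and Giemsa staining, 100 cells per slide counted for % infected macrophages and amastigotes per cell. IC50 based on % infected cells versus untreated.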

[10] = Selectivity index, ratio of IC50 for concanavalin A-stimulated BALB/c mouse splenocytes to IC50 for trypomastigotes of Trypanosoma cruzi Y infected in mouse peritoneal macrophages
Procedure, shortened: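 Ratio of splenocyte IC50 to IC50 against intracellular parasites in Y strain-infected peritoneal macrophages (4-day assay).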

[11] = Antiproliferative activity against concanavalin A-stimulated BALB/c mouse splenocytes after 72 hrs by AlamarBlue assay; assay type: cell-based; settings: Splenocyte
Procedure, shortened: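 Splenocytes from BALB/c mice at 5 × 10⁶ cells/well in RPMI-1640 with 10% FBS, stimulated with 2.0 μg/mL concanavalin A. Compounds in DMSO, six concentrations in triplicate. Controls: con A alone, no con A, and con A plus 0.01 μg/mL cyclosporin A. 72 h at 37 °C, 5% CO₂. AlamarBlue for 1 h, fluorescence ex 530/em 590 nm. IC50 by nonlinear regression.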

[12] = test system: Trypanosoma cruzi; assay: Antitrypanosomal activity against trypomastigotes of Trypanosoma cruzi Y infected in mouse peritoneal macrophages assessed as reduction of intracellular parasite level after 4 days; assay type: functional, organism-based; settings: 96 h; procedure, shortened: as §3
[13] = molecular target: Cathepsin S (Homo sapiens, UniProt P25774); assay: Inhibition of recombinant cathepsin S using ZFR-pNA as substrate preincubated for 45 mins
Sequence of Cathepsin S (P25774 whole entry): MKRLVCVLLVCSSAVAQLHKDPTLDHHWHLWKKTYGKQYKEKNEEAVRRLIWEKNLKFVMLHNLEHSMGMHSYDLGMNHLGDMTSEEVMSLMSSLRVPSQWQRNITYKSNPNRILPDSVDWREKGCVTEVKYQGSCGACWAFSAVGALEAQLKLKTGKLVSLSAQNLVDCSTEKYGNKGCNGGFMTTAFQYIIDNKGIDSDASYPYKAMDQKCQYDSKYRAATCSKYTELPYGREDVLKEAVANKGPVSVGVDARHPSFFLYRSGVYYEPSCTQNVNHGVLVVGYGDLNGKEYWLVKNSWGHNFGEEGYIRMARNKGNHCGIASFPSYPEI
Procedure, shortened: (§4)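 Recombinant cathepsin L or S activated with 1 mM DTT in 0.1 M acetate pH 5.5. Preincubated 45 min at room temperature with compound in phosphate buffer with 0.1% BSA, 1 mM EDTA and 0.001% Tween. Z-FR-pNA added, reaction 5 min; final 30 nM enzyme and 5.0 μM substrate. Triplicate runs; IC50 from at least seven concentrations.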

[14] = molecular target: T2, Procathepsin L (Homo sapiens, UniProt P07711); assay: Inhibition of recombinant cathepsin L using ZFR-pNA as substrate at 100 uM preincubated for 45 mins; procedure, shortened: as §4
Target sequence in this assay (P07711 114-333 limits assumed): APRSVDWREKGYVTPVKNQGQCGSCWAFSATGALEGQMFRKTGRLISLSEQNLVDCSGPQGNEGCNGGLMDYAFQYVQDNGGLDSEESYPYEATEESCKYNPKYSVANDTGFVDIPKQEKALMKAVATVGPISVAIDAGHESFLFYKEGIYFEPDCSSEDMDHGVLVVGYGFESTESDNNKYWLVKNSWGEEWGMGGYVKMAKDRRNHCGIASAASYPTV

[15] = molecular target: T2, Procathepsin L; assay: Inhibition of recombinant cathepsin L using ZFR-pNA as substrate preincubated for 45 mins; procedure, shortened: as §4
Target sequence in this assay (P07711 whole entry): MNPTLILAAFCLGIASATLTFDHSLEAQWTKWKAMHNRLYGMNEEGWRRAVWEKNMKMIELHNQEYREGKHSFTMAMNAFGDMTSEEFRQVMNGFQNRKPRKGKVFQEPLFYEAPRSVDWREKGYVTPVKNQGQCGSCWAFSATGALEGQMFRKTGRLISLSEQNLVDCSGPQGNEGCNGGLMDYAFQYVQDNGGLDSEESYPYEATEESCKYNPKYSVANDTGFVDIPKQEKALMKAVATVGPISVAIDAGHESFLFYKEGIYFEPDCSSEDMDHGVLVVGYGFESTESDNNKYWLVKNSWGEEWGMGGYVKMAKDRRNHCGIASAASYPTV

[16] = Solubility of the compound in 0.1 M sodium acetate pH 5.5; assay type: physicochemical; settings: buffer
[17] = molecular target: T1, Cruzipain; assay: Inhibition of Trypanosoma cruzi recombinant cruzain using Z-FR-AMC as substrate preincubated for 10 mins before substrate addition; procedure, shortened: as §1
[18] = molecular target: Cruzipain (Trypanosoma cruzi) (UniProt P25779); assay: Inhibition of Trypanosoma cruzi recombinant cruzain using Z-FR-AMC as substrate at 20 uM preincubated for 10 mins before substrate addition in presence of 0.01% of Triton X-100; procedure, shortened: as §1
[19] = test system: Trypanosoma cruzi; assay: Induction of ultrastructural alteration of trypomastigotes of Trypanosoma cruzi Y at 3.9 uM by scanning electron microscopy; assay type: functional, organism-based
Procedure, shortened: (§5)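 Y strain bloodstream trypomastigotes and infected macrophages exposed to 3.9 μM compound, then examined by transmission and scanning electron microscopy.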

[20] = test system: Trypanosoma cruzi; assay: Induction of ultrastructural alteration of trypomastigotes of Trypanosoma cruzi Y at 3.9 uM by transmission electron microscopy; assay type: functional, organism-based; procedure, shortened: as §5
[21] = test system: Trypanosoma cruzi; assay: Antitrypanosomal activity against trypomastigotes of Trypanosoma cruzi Y infected in BALB/c mouse assessed as reduction of blood parasite level at 250 umol/kg, po qd for 5 days; assay type: functional; parameters: scale not given: the % may be the effect or the level left
Procedure, shortened: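 Female BALB/c mice, 6–8 weeks old, infected ip with 10⁴ Y strain bloodstream trypomastigotes in saline; six mice per group. From day 5 postinfection, 250 μmol/kg given orally by gavage once daily for 5 days. Fresh-blood parasitemia counted in a hemocytometer. Reduction = (vehicle − treated)/vehicle × 100, using day 5 of treatment; two independent experiments.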

[22] = test system: Mus musculus; assay: Toxicity in BALB/c mouse assessed as mortality at 250 umol/kg, po qd for 5 days; assay type: organism-based; settings: in vivo, 120 h
Procedure, shortened: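 Female BALB/c mice, 6–8 weeks old, were infected i.p. with 10⁴ Y strain bloodstream trypomastigotes in saline and randomly grouped, six per group. From day 5 postinfection, drug was given orally by gavage at 250 μmol/kg once daily for five consecutive days. Blood parasites were counted by hemocytometer, and survival was followed for one month. Untreated and benznidazole-treated infected mice served as controls.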

[23] = test system: Mus musculus; assay: Toxicity in BALB/c mouse assessed as reduction in body weight at 250 umol/kg, po qd for 5 days; assay type: organism-based; settings: in vivo, 120 h
[24] = test system: Trypanosoma cruzi; assay: Antitrypanosomal activity against epimastigotes of Trypanosoma cruzi Y assessed as reduction of proteolytic activity using gelatin as substrate after 48 hrs by zymography assays

Sequence of Cruzipain (Trypanosoma cruzi) (P25779 123-467 limits assumed): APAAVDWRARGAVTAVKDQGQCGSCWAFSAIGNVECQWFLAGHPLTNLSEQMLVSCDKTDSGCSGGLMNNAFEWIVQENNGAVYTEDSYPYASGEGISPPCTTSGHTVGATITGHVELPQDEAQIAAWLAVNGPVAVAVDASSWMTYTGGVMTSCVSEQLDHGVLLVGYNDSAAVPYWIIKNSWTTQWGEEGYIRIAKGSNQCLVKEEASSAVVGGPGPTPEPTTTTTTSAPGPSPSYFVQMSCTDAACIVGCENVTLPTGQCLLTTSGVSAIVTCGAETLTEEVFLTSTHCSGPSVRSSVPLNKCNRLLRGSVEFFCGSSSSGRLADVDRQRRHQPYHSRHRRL

SMILES | MNTC at 24 h [3] | IC50 [4] | IC50 [5] | inhibition [6] | Activity [9] | inhibition [14] | IC50 [15] | further results
Cc1ccc(SC/C=N/N=C2\NC(=O)C(C)S2)cc1 (stereo not given) | – | – | – | – | – | – | – | IC50 [1]: 80.4 µM
C/C(COc1ccccc1)=N\Nc1nc(-c2cccs2)cs1 | 50 µg/mL | 37.6 µM | 16.6 µM | – | – | – | – | inhibition [2]: 30%
C/C(COc1ccccc1)=N\Nc1nc(-c2ccccc2)cs1 | 50 µg/mL | 19.6 µM | – | inactive | – | – | – | IC50 [7]: > 20 µM
C/C(COc1ccccc1)=N\Nc1nc(-c2ccncc2)cs1 | 100 µg/mL | 3.9 µM | 4 µM | – | inactive | – | – | inhibition [8]: inactive; inhibition [2]: 13.3%
C/C(COc1ccccc1)=N\N=C1/NC(=O)CS1 | > 100 µg/mL | 19 µM | 23.2 µM | 0% | – | 1% | > 100 µM | Ratio IC50 [10]: 10; IC50 [11]: 98 µM; IC50 [12]: 19.5 µM; IC50 [13]: > 100 µM; highest nontoxic concentration [3]: > 200 µM
C[C@@H]1[C@H](O)[C@@H](C)/C=C/C=C/C=C/C=C/C=C/C=C/C=C/[C@H](O[C@@H]2O[C@H](C)[C@@H](O)[C@H](N)[C@@H]2O)C[C@@H]2O[C@](O)(C[C@@H](O)C[C@@H](O)[C@H](O)CC[C@@H](O)C[C@@H](O)CC(=O)O[C@H]1C)C[C@H](O)[C@H]2C(=O)O | – | – | – | – | – | – | – | inhibition [8]: Active
C/C(COc1ccccc1)=N\N=C1\SC(c2ccccc2)C(=O)N1C (racemic) | > 100 µg/mL | 18 µM | 12 µM | 27% | – | – | – | solubility [16]: Insoluble; IC50 [17]: ND(Insoluble)
CCC1S/C(=N/N=C(\C)COc2ccccc2)N(c2ccccc2)C1=O (racemic) | 100 µg/mL | 5.8 µM | 11.1 µM | 66% | Active | 4% | > 100 µM | IC50 [13]: > 100 µM; IC50 ([17]; read-out: IC50): 9.5 µM; inhibition [18]: 64%
C/C(COc1ccccc1)=N\N=C1\SC(C(C)C)C(=O)N1c1ccccc1 (racemic) | > 100 µg/mL | 6.1 µM | 4.9 µM | 78% | Active | 10% | > 100 µM | inhibition [8]: Active; Ratio IC50 [10]: 25; IC50 [11]: > 262 µM; IC50 [12]: 10.1 µM; Activity [19]: Active; Activity [20]: Active; IC50 [13]: > 100 µM; IC50 ([17]; read-out: IC50): 6.6 µM; inhibition [18]: 81%; highest nontoxic concentration [3]: > 262 µM; Activity [21]: 89.6%; Activity [22]: Non-toxic; Activity [23]: Non-toxic; Activity [24]: Dose-dependent effect
C/C(COc1ccccc1)=N\N=C1\SC(c2ccccc2)C(=O)N1c1ccccc1 (racemic) | > 100 µg/mL | 11.1 µM | 15.6 µM | 43% | – | 15% | – | solubility [16]: Insoluble; IC50 [17]: ND(Insoluble)
C/C(COc1ccccc1)=N\N=C1\SC(c2ccccc2)C(=S)N1c1ccccc1 (racemic) | 100 µg/mL | 11.2 µM | 4.2 µM | 72% | – | 89% | 10.8 µM | IC50 ([17]; read-out: IC50): 7 µM; inhibition [18]: 79%
C/C(COc1ccccc1)=N\N=C1/NC(=O)C(c2ccccc2)S1 (racemic) | 25 µg/mL | 18.7 µM | 34.8 µM | 63% | – | – | – | inhibition [2]: 63%; solubility [16]: Insoluble
O=C(Cn1ccnc1[N+](=O)[O-])NCc1ccccc1 [BENZNIDAZOLE] | – | 6.2 µM | 6.6 µM | – | Active | – | – | IC50 [12]: 13.9 µM; Activity [21]: >99%
